Hits are enriched below; roughly 2.6% of the tested compounds scored in any of these assays.
XiGFP reactiv: activators of inactive X chromosome reactivation, primary screen, imaging, XiGFP fibroblasts, GFP high-content imaging, set 2; XiGFP mouse fibroblasts, % GFP-positive cells imaging, 3 d; cells co-treated with 5-aza-dC sensitizer; scaled so ellipticine positive control = 100%; activation, % at 7.58 µM; 360,000 tested, 0.055% active;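 active = mean normalized replicate activation at least 10% and every replicate at or above 10%; inconclusive = only one of the two criteria met; inactive = mean below 10% and not all replicates reach 10%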;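 note: 0% = median of on-plate neutral control wells and 100% = ellipticine 6 µM median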
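assay system = SV40-immortalized XiGFP fibroblast cells, line 68-5-11 | buffer or medium = DMEM plus 5-aza-dC sensitizer | doses = single-point pinned compound dosing | times = 3-day compound exposure, then 15 min fixation at room temperature | benchmarks = positive control ellipticine, 6 µM final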
Wnt act: Wnt/beta-catenin pathway activators, primary screen, cell-based, plate reader, single point | activation, % at 9.35 µM | 300,000 tested, 1.2% active | Wnt/beta-catenin reporter cell assay, activator; in the data active = activation above about 30%, passing the limit was not always enough; inconclusive = no clear call, values can overlap the other calls;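 note: 0% = neutral control wells and 100% = positive control wells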
MITF act: activators of MITF-driven TRPM1 promoter reporter, primary screen, cell-based, SK-MEL-5, luciferase, single point | 300,000 tested, 0.75% active | AID 588334, 2011 | activation, % at 12.5 µM | SK-MEL-5 TRPM1-promoter luciferase, 24 h; % of positive control, neutral wells = 0;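 active = mean activation of at least 80% with every replicate also reaching 80%; inconclusive = mean reaches 80% but some replicate falls short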;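 note: 0% = neutral control wells and 100% = parthenolide positive control wells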
esBAF inh: Bmi1 luciferase reporter increase in mESCs, primary screen, esBAF inhibitor project, mouse ES cells, Bmi1 luciferase knock-in, single point | 24 h; 100% = twice the neutral-well signal | 350,000 tested, 2% active | reporter increase, % at 12.5 µM | AID 602393, 2012; in the data active = activation above about 40%; inconclusive = no clear call, values can overlap the other calls;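 note: 0% = median of the plate's neutral control wells and 100% = double that signal; a rise in the Bmi1 reporter signal indicates esBAF inhibition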
Vif imaging: HIV Vif self-association inhibitors, primary screen, imaging, HEK293T, single point; HEK293T cells, Vif self-association by quenched fluorescence, 24 h; inhibition, % at 7.49 µM; 340,000 tested, 0.35% active; in the data active = inhibition above about 50%, passing the limit was not always enough; inconclusive = no clear call, values can overlap the other calls; inactive = below about 31%
Active calls of the source: *; ? = inconclusive; / = not tested or not shown.

SMILES	XiGFP reactiv	Wnt act	MITF act	esBAF inh	Vif imaging
Cc1cc(-c2cccs2)c(C#N)c(=S)[nH]1	0	3	/	/	-3
O=C(O)c1ccccc1NN=C1CCCCC1	0	4	12	83*	-18
CC(C)(C)c1ccc(C(=O)OCC(=O)Nc2sc3c(c2C#N)CCC3)cc1	0	-1	14	/	0
Cc1ccc(-c2ccc3c(c2)O[C@@H](CN(C)Cc2ccc(C(=O)O)cc2)[C@H](C)CN([C@@H](C)CO)S3(=O)=O)cc1	0	/	/	1	/
COC(=O)c1ccccc1NC(=O)Cn1cnc2cc(C)c(C)cc21	/	-2	-4	13	71*
Cc1ccc(-c2cnc3ccccc3n2)cc1C	0	40*	-16	-33	-5
COc1ccc([C@H]2CC(=O)C=C(c3cccc(OC)c3)C2)cc1	0	-2	5	-1	-2
O=C(Nc1ccccc1)C1=C[C@@H](C2CC2)C[C@@H](OCCCCO)O1	0	?	36	67*	-4
COC(=O)c1ccc(N2CCCCC2)c(N)c1	0	16	88*	58*	15
CCSc1nc(C2CC2)cc(-c2cccs2)c1C#N	/	-4	7	0	-1
CCC(C)NC(=O)c1cc(CC(C)C)on1 (configuration not stated)	0	10	/	54*	-2
O=C(NC(=S)Nc1cc(-c2nc3ccccc3[nH]2)ccc1Cl)c1ccc2c(c1)OCO2	0	26	-53	15	-18
Cc1ccc(C(=O)/C=C/c2ccc3c(c2)OCCO3)c(O)c1	0	-1	4	/	5
COc1ccc(NC(=O)CN(C)S(=O)(=O)c2ccc(Br)s2)cc1	0	-1	-5	6	-7
Cc1cc2nn(-c3ccccc3)nc2cc1NC(=O)c1cccs1	/	31*	48	/	-4
O=C(Nc1cccc(Cl)c1)c1ccc2sc([C@H]3C[C@H](O)[C@@H](CO)O3)nc2c1	0	-1	/	67*	-23
O=C(Nc1ccc2nc(-c3cccs3)[nH]c2c1)c1cccs1	/	30	70	/	-7
COc1ccc2nc(N3C(=O)C(O)=C(C(=O)c4ccco4)C3c3ccccc3OC)sc2c1 (configuration not stated)	0	6	0	12	82*
COCC(=O)N1CC2(C1)CN(Cc1cccc(OC)c1)[C@H](CO)c1c2c2ccc(OC)cc2n1C	0	/	/	/	/
C[C@@H]1CN([C@@H](C)CO)C(=O)c2cc(NS(=O)(=O)c3cccs3)ccc2O[C@@H]1CN(C)Cc1ccc(-c2ccccc2)cc1	-1	/	/	0	/
COc1ccc(-c2cc(C(=O)NCC(C)C)no2)cc1	/	/	87*	/	4
COCC(=O)Nc1ccc2c(c1)[C@@H]1C[C@@H](CC(=O)NCc3ccc(Cl)cc3)O[C@H](CO)[C@@H]1O2	0	/	/	3	/
Cc1nc(C)c(-c2ccc(SCc3ccccc3C)nn2)s1	0	9	56	52*	-1
Cc1noc(C)c1S(=O)(=O)Nc1ccc2c(c1)CC(=O)N([C@@H](C)CO)C[C@H](C)[C@H](CN(C)Cc1ccc(C(=O)O)cc1)O2	0	/	/	1	/
Cn1cccc1C(=O)OCC(=O)Nc1ccc2c(c1)OCCO2	0	49*	4	/	1
SMILES	XiGFP reactiv	Wnt act	MITF act	esBAF inh	Vif imaging
CN(C)S(=O)(=O)c1ccc(C(=O)NCCSc2ccccc2)cc1	/	/	41	53*	0
Cc1ccc(-c2cc(C(=O)Nc3cccnc3)[nH]n2)c(O)c1C	/	44*	114*	/	-2
COc1ccc(S(=O)(=O)Nc2ccc3c(c2)C(=O)N([C@H](C)CO)C[C@H](C)[C@H](CN(C)C(=O)NC2CCCCC2)O3)cc1	2	/	/	2	/
Nc1ccc2nc(-c3ccccc3)cnc2c1	1	72*	/	/	?
CCCC(=O)Nc1ccc2c(c1)OC[C@@H](C)N(Cc1cc(F)ccc1F)C[C@@H](C)[C@H](OC)CN(C)C2=O	-1	/	/	6	/
COC(=O)C[C@H]1CC[C@@H]2[C@@H](COc3ccc(NC(=O)Cc4cccs4)cc3C(=O)N2C)O1	0	/	/	0	/
CC(=O)N1[C@H](CO)[C@@H](c2ccc(C3=CCCC3)cc2)[C@H]1CNC(=O)CN(C)C	0	/	/	-1	/
O=C(NC(=S)Nc1ccc2c(c1)OCCO2)c1ccccc1F	0	18	85*	54*	-3
Fc1ccc(COc2ccc(-c3nnco3)cc2)c(Cl)c1	0	11	30	33	0
Cc1cccc(-n2ncc3c(N)ncnc32)c1	/	6	2	27	-6
CC(=O)N1[C@@H]2Cn3c(ccc(-c4ccccc4)c3=O)[C@H]1[C@@H](C(=O)NCCCN1CCOCC1)[C@@H]2CO	1	/	/	/	/
O=c1cc(-c2ccccc2)[nH]c2nc3ccccc3n12	/	47*	16	-7	-5
Cc1c(Cl)cccc1NC(=O)CC(C(=O)O)C1CCCO1 (configuration not stated)	/	-5	/	3	98*
CCC(=O)Nc1ccc2c(c1)C(=O)N(C)C[C@@H](OC)[C@H](C)CN(CCc1ccccc1)[C@H](C)CO2	0	/	/	3	/
COc1ccc(C(CNC(=O)c2cccn2C)N2CCOCC2)cc1 (configuration not stated)	0	18	44	57*	-6
O=C(CCc1nnc(Cc2ccc(-c3ccccc3)cc2)o1)N1CCCC1	-1	-1	-2	/	-11
O=C(NC1CCCCCCC1)c1cccc(Cl)c1	0	20	64	60*	-3
COc1ccc2c3c(n(C)c2c1)[C@H](CO)N(C(C)=O)CC31CN(Cc2ccccc2OC)C1	0	/	/	/	/
C/C=C/c1ccc([C@@H]2[C@@H](CO)N(C(=O)c3cnccn3)C23CN(C(C)=O)C3)cc1	0	/	/	/	/
CO[C@@H]1CN(C)C(=O)c2ccc(NS(=O)(=O)c3cccc(F)c3)cc2OC[C@@H](C)N(C(=O)Cc2cccnc2)C[C@H]1C	0	/	/	0	/
C[C@@H]1CN([C@H](C)CO)C(=O)Cc2cc(NC(=O)CCC(F)(F)F)ccc2O[C@@H]1CN(C)Cc1ccc(Oc2ccccc2)cc1	1	/	/	0	/
CCOC(=O)c1ccc2ncc(-c3ccccc3)nc2c1	0	12	111*	/	-5
Cc1ccc(C(=O)NNC(=O)c2cccc(C)c2)cc1	0	/	41	41*	6
C[C@H](CO)N1C[C@H](C)[C@@H](CN(C)C(=O)C2CC2)Oc2cc(-c3cncnc3)ccc2S1(=O)=O	-1	/	/	-3	/
Cc1ccc(NC(=O)c2cccc3ccccc23)cc1	0	-1	/	61*	-2
SMILES	XiGFP reactiv	Wnt act	MITF act	esBAF inh	Vif imaging
COCC(=O)N1CC2(C1)[C@H](c1ccccc1)[C@@H](CO)N2C(=O)c1ccccc1	0	/	/	/	/
COc1ccc(NC(=O)NCCC2=CCCCC2)cc1	0	52*	56	/	-1
CN1CCN(c2ccc(NC(=O)c3ccc(Br)o3)cc2)CC1	0	17	34	5	-6
Cc1ccccc1OCc1nc(-c2ccc(NC(=O)c3ccco3)cc2)no1	/	-1	103*	27	-16
CCCc1nc(Nc2nc3ccccc3o2)nc(C)c1C(=O)OCC	/	/	116*	63*	-11
Cc1ccc(C2=N/C(=C\N(C)C)C(=O)O2)cc1	/	/	94*	29	/

Source: PubChem BioAssay (Broad Institute)
